From ChEMBL document CHEMBL1148530, “Discovery of new antitubercular oxazolyl thiosemicarbazones” (J Med Chem, 2006)
In brackets after ≈: the same amount, converted by molar mass. Activity calls are given as the source filed them. The calls are words filed in the database; no cut-off is given here.

Test system: Vero
Experiment: Selectivity index, IC50 for Vero cell line/ MIC for multidrug resistant Mycobacterium tuberculosis
Assay type: functional
Outline: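 Vero cells were exposed to compound at 62.5 µg/mL for 72 h. Viability was read by MTT conversion to formazan. Selectivity index is the Vero IC50 divided by the agar-dilution MIC against the listed strain.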

S=C(NN=C(c1ccccc1)c1ccccc1)Nc1ncc(C2CCC2)o1 gave a Selectivity index greater than 1250.

Test system: Mycobacterium tuberculosis
Experiment: Antimycobacterial activity against multidrug resistant Mycobacterium tuberculosis
Assay type: functional
Outline: (§1)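 MIC determined by agar dilution, following the NCCLS-recommended approach, in duplicate. Strains were M. tuberculosis H37Rv and a multidrug-resistant M. tuberculosis. Concentrations were tested up to 25 µg/mL.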

First: Cc1ccc(/C=N/N=C(\S)Nc2ncc(C3CCC3)o2)cc1
Second: COc1ccc(/C=N/N=C(\S)Nc2ncc(C3CCC3)o2)cc1
The MIC of the first is 2-fold lower: 3.12 µg/mL (≈ 9.92 µM) for the first, 6.25 µg/mL (≈ 18.9 µM) for the second.

Compared with O=[N+]([O-])c1ccccc1/C=N/N=C(\S)Nc1ncc(C2CCC2)o1, Oc1ccccc1/C=N/N=C(\S)Nc1ncc(C2CCC2)o1 is 8-fold higher in MIC: 0.78 µg/mL (≈ 2.26 µM) for the first, 6.25 µg/mL (≈ 19.8 µM) for the second.

Going from C/C(=N\N=C(/S)Nc1ncc(C2CCC2)o1)c1ccc(O)cc1 to C/C(=N\N=C(/S)Nc1ncc(C2CCC2)o1)c1ccc(C)cc1, the MIC falls from 3.12 µg/mL (≈ 9.44 µM) to 0.78 µg/mL (≈ 2.37 µM) (4-fold).

First: Oc1[nH]c2ccccc2c1/N=N/C(S)=N/c1ncc(C2CCC2)o1
Second: Oc1[nH]c2ccc(F)cc2c1/N=N/C(S)=N/c1ncc(C2CCC2)o1
The MIC of the first is 2-fold higher: 25 µg/mL (≈ 73.2 µM) for the first, 12.5 µg/mL (≈ 34.8 µM) for the second.

Compared with COc1c(N2CCNC(C)C2)c(F)cc2c(=O)c(C(=O)O)cn(C3CC3)c12 (stereo unspecified) [GATIFLOXACIN], COc1cc(/C=N/N=C(\S)Nc2ncc(C3CCC3)o2)ccc1O is 2-fold higher in MIC: 6.25 µg/mL (≈ 16.6 µM) for the first, 12.5 µg/mL (≈ 36.1 µM) for the second.

CO[C@H]1/C=C/O[C@@]2(C)Oc3c(C)c(O)c4c(O)c(c(/C=N/N5CCN(C)CC5)c(O)c4c3C2=O)NC(=O)/C(C)=C\C=C\[C@H](C)[C@H](O)[C@@H](C)[C@@H](O)[C@@H](C)[C@H](OC(C)=O)[C@@H]1C [RIFAMPIN] and C/C(=N\N=C(/S)Nc1ncc(C2CCC2)o1)c1ccccc1O are the same in MIC: 3.12 µg/mL (≈ 3.79 µM) for the first, 3.12 µg/mL (≈ 9.44 µM) for the second.

First: CC[C@@H](CO)NCCN[C@@H](CC)CO [ETHAMBUTOL]
Second: S=C(NN=C(Cc1ccccc1)Cc1ccccc1)Nc1ncc(C2CCC2)o1
The MIC of the first is 4-fold higher: 25 µg/mL (≈ 122 µM) for the first, 6.25 µg/mL (≈ 15.4 µM) for the second.

First: S=C(N/N=C/c1ccc(Cl)cc1)Nc1ncc(C2CCC2)o1
Second: CN(C)c1ccc(/C=N/N=C(\S)Nc2ncc(C3CCC3)o2)cc1
The MIC of the first is 2-fold lower: 1.56 µg/mL (≈ 4.66 µM) for the first, 3.12 µg/mL (≈ 9.08 µM) for the second.

Going from C/C(=N\N=C(/S)Nc1ncc(C2CCC2)o1)c1ccccc1 to C/C(=N\N=C(/S)Nc1ncc(C2CCC2)o1)c1ccc(N)cc1, the MIC falls from 3.12 µg/mL (≈ 9.92 µM) to 0.78 µg/mL (≈ 2.37 µM) (4-fold).

Compared with S=C(N/N=C(\c1ccccc1)c1ccc(Br)cc1)Nc1ncc(C2CCC2)o1, S=C(NN=C(c1ccccc1)c1ccccc1)Nc1ncc(C2CCC2)o1 is 2-fold higher in MIC: 0.05 µg/mL (≈ 0.11 µM) for the first, 0.1 µg/mL (≈ 0.266 µM) for the second.

Going from O=[N+]([O-])c1ccc(/C=N/N=C(\S)Nc2ncc(C3CCC3)o2)cc1 to O=[N+]([O-])c1cccc(/C=N/N=C(\S)Nc2ncc(C3CCC3)o2)c1, the MIC rises from 0.39 µg/mL (≈ 1.13 µM) to 0.78 µg/mL (≈ 2.26 µM) (2-fold).

Compared with C/C(=N\N=C(/S)Nc1ncc(C2CCC2)o1)c1ccc([N+](=O)[O-])cc1, NNC(=O)c1ccncc1 [ISONIAZID] is 7.8-fold higher in MIC: 0.2 µg/mL (≈ 0.556 µM) for the first, 1.56 µg/mL (≈ 11.4 µM) for the second.

Test system: Mycobacterium tuberculosis
Experiment: Antimycobacterial activity against multidrug resistant Mycobacterium tuberculosis at 25 ug/ml
Assay type: functional, organism-based
Outline: as §1

For N/N=C(\S)Nc1ncc(C2CCC2)o1, the Activity was “inactive”.
